Data as given in ChEMBL document CHEMBL5724801, “EUbOPEN Chemogenomics Library - Multiplex” (2024).
Values joined by “and” are separate entries in the source; they are usually repeats but may differ in a detail not shown here. Equal entries are not always repeated.

Tested on: HEK-293T
Assay: Multiplex assay against HEK293T
Format: toxicity, cell-based
Conditions: human
Outline: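 Imaging took place on a CQ1 microscope at 37°C and 5% CO2 once compound had been added to live cells stained at seeding with Hoechst33342, BioTracker Green Microtubule Cytoskeleton Dye, MitoTracker Red and Annexin V Alexa Fluor 680. CellPathfinder machine-learning gating classed cells as Hoechst high-intensity objects or normal cells, classed normal cells as having healthy, pyknosed or fragmented nuclei, and classed pyknosed cells as mitotic or apoptotic. Tubulin, mitochondrial-mass and membrane-permeability phenotypes are per cents of the healthy-nucleus cells.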

[1] = 12 h, 1 µM, compound concentration 1 uM
[2] = 12 h, 10 µM, compound concentration 10 uM
[3] = 24 h, 1 µM, compound concentration 1 uM
[4] = 24 h, 10 µM, compound concentration 10 uM
[5] = 48 h, 1 µM, compound concentration 1 uM
[6] = 48 h, 10 µM, compound concentration 10 uM

**Q.** Which results are given for Cc1ccc(C(C)(O)c2nc3ccccc3s2)c(C)c1 (stereo unspecified)?
**A.** Population Apoptotic (%) [1]: 30% and 41%; Population Healthy Nuclei (%) [1]: 72% and 79%; Population Hoechst High Intensity Objects (%) [1]: 4% and 5%; Population Membrane Permeable-Phenotype (%) [1]: 1% and 0%; Population Mitochondria Different-Phenotype (%) [1]: 36% and 63%; Population Mitotic Cells (%) [1]: 70% and 58%; Population Normal (%) [1]: 95% and 94%; Population Pyknosed Nuclei (%) [1]: 8% and 16%; Population Tubulin-Different-Phenotype (%) [1]: 30% and 25%; Total Cell Count [1]: 483 and 308; Population Apoptotic (%) [2]: 56% and 36%; Population Fragmented Nuclei (%) [2]: 5% and 7%; Population Healthy Nuclei (%) [2]: 82% and 78%; Population Hoechst High Intensity Objects (%) [2]: 8% and 7%; Population Membrane Permeable-Phenotype (%) [2]: 0%; Population Mitochondria Different-Phenotype (%) [2]: 62% and 72%; Population Mitotic Cells (%) [2]: 43% and 63%; Population Normal (%) [2]: 91% and 92%; Population Pyknosed Nuclei (%) [2]: 12% and 13%; Population Tubulin-Different-Phenotype (%) [2]: 44% and 25%; Total Cell Count [2]: 412 and 318; Population Apoptotic (%) [3]: 26% and 32%; Population Fragmented Nuclei (%) [3]: 18% and 6%; Population Healthy Nuclei (%) [3]: 73% and 85%; Population Hoechst High Intensity Objects (%) [3]: 3%; Population Membrane Permeable-Phenotype (%) [3]: 1% and 0%; Population Mitochondria Different-Phenotype (%) [3]: 15% and 36%; Population Mitotic Cells (%) [3]: 73% and 67%; Population Normal (%) [3]: 96%; Population Pyknosed Nuclei (%) [3]: 8% and 7%; Population Tubulin-Different-Phenotype (%) [3]: 11% and 16%; Total Cell Count [3]: 645 and 447; Population Apoptotic (%) [4]: 28% and 36%; Population Fragmented Nuclei (%) [4]: 6% and 10%; Population Healthy Nuclei (%) [4]: 82% and 78%; Population Hoechst High Intensity Objects (%) [4]: 8% and 6%; Population Membrane Permeable-Phenotype (%) [4]: 0%; Population Mitochondria Different-Phenotype (%) [4]: 42% and 63%; Population Mitotic Cells (%) [4]: 71% and 63%; Population Normal (%) [4]: 91% and 93%; Population Pyknosed Nuclei (%) [4]: 11% and 10%; Population Tubulin-Different-Phenotype (%) [4]: 34% and 23%; Total Cell Count [4]: 487 and 379; Population Apoptotic (%) [5]: 17% and 34%; Population Fragmented Nuclei (%) [5]: 20% and 13%; Population Healthy Nuclei (%) [5]: 73% and 78%; Population Hoechst High Intensity Objects (%) [5]: 2% and 3%; Population Membrane Permeable-Phenotype (%) [5]: 1%; Population Mitochondria Different-Phenotype (%) [5]: 15% and 22%; Population Mitotic Cells (%) [5]: 82% and 65%; Population Normal (%) [5]: 97% and 96%; Population Pyknosed Nuclei (%) [5]: 5% and 8%; Population Tubulin-Different-Phenotype (%) [5]: 12% and 11%; Total Cell Count [5]: 964 and 621; Population Apoptotic (%) [6]: 33% and 50%; Population Fragmented Nuclei (%) [6]: 14% and 13%; Population Healthy Nuclei (%) [6]: 76% and 80%; Population Hoechst High Intensity Objects (%) [6]: 2% and 3%; Population Membrane Permeable-Phenotype (%) [6]: 0% and 1%; Population Mitochondria Different-Phenotype (%) [6]: 28% and 33%; Population Mitotic Cells (%) [6]: 66% and 50%; Population Normal (%) [6]: 97% and 96%; Population Pyknosed Nuclei (%) [6]: 9% and 5%; Population Tubulin-Different-Phenotype (%) [6]: 18% and 13%; Total Cell Count [6]: 713 and 508

**Q.** Cc1noc(-c2ccc(-c3ccc(CC(=O)O)cc3)cc2)c1NC(=O)O[C@H](C)c1ccccc1Cl was tested. Which “Population Apoptotic (%)” value [1] did it give?
**A.** 29% and 59%

**Q.** And the “Population Fragmented Nuclei (%)” value [1]?
**A.** 7% and 4%

**Q.** What about the “Population Healthy Nuclei (%)” value [1] of the same compound?
**A.** 79% and 77%

**Q.** And the “Population Hoechst High Intensity Objects (%)” value [1]?
**A.** 5% and 11%

**Q.** And the “Population Membrane Permeable-Phenotype (%)” value [1]?
**A.** 0%

**Q.** And the “Population Mitochondria Different-Phenotype (%)” value [1]?
**A.** 38% and 69%

**Q.** And the “Population Mitotic Cells (%)” value [1]?
**A.** 70% and 40%

**Q.** And the “Population Normal (%)” value [1]?
**A.** 94% and 88%

**Q.** What about the “Population Pyknosed Nuclei (%)” value [1] of the same compound?
**A.** 13% and 17%

**Q.** And the “Population Tubulin-Different-Phenotype (%)” value [1]?
**A.** 29% and 28%

**Q.** And the “Total Cell Count” value [1]?
**A.** 403 and 296

**Q.** What about the “Population Apoptotic (%)” value [2] of the same compound?
**A.** 51% and 41%

**Q.** And the “Population Fragmented Nuclei (%)” value [2]?
**A.** 11% and 8%

**Q.** What about the “Population Healthy Nuclei (%)” value [2] of the same compound?
**A.** 68% and 72%

**Q.** And the “Population Hoechst High Intensity Objects (%)” value [2]?
**A.** 7% and 14%

**Q.** What about the “Population Membrane Permeable-Phenotype (%)” value [2] of the same compound?
**A.** 0%

**Q.** And the “Population Mitochondria Different-Phenotype (%)” value [2]?
**A.** 72% and 69%

**Q.** What about the “Population Mitotic Cells (%)” value [2] of the same compound?
**A.** 48% and 58%

**Q.** What about the “Population Normal (%)” value [2] of the same compound?
**A.** 92% and 85%

**Q.** What about the “Population Pyknosed Nuclei (%)” value [2] of the same compound?
**A.** 20% and 18%

**Q.** And the “Population Tubulin-Different-Phenotype (%)” value [2]?
**A.** 65% and 34%

**Q.** And the “Total Cell Count” value [2]?
**A.** 295 and 341

**Q.** What about the “Population Apoptotic (%)” value [3] of the same compound?
**A.** 22% and 40%

**Q.** What about the “Population Fragmented Nuclei (%)” value [3] of the same compound?
**A.** 10% and 9%

**Q.** What about the “Population Healthy Nuclei (%)” value [3] of the same compound?
**A.** 79% and 80%

**Q.** And the “Population Hoechst High Intensity Objects (%)” value [3]?
**A.** 5% and 7%

**Q.** What about the “Population Membrane Permeable-Phenotype (%)” value [3] of the same compound?
**A.** 0%

**Q.** And the “Population Mitochondria Different-Phenotype (%)” value [3]?
**A.** 23% and 42%

**Q.** And the “Population Mitotic Cells (%)” value [3]?
**A.** 77% and 60%

**Q.** What about the “Population Normal (%)” value [3] of the same compound?
**A.** 94% and 92%

**Q.** What about the “Population Pyknosed Nuclei (%)” value [3] of the same compound?
**A.** 9%

**Q.** And the “Population Tubulin-Different-Phenotype (%)” value [3]?
**A.** 17% and 20%

**Q.** What about the “Total Cell Count” value [3] of the same compound?
**A.** 570 and 378

**Q.** And the “Population Apoptotic (%)” value [4]?
**A.** 39% and 32%

**Q.** And the “Population Fragmented Nuclei (%)” value [4]?
**A.** 7% and 9%

**Q.** What about the “Population Healthy Nuclei (%)” value [4] of the same compound?
**A.** 76% and 75%

**Q.** What about the “Population Hoechst High Intensity Objects (%)” value [4] of the same compound?
**A.** 8% and 16%

**Q.** And the “Population Membrane Permeable-Phenotype (%)” value [4]?
**A.** 1% and 0%

**Q.** And the “Population Mitochondria Different-Phenotype (%)” value [4]?
**A.** 58% and 53%

**Q.** And the “Population Mitotic Cells (%)” value [4]?
**A.** 60% and 68%

**Q.** What about the “Population Normal (%)” value [4] of the same compound?
**A.** 91% and 83%

**Q.** And the “Population Pyknosed Nuclei (%)” value [4]?
**A.** 16% and 15%

**Q.** And the “Population Tubulin-Different-Phenotype (%)” value [4]?
**A.** 47% and 38%

**Q.** And the “Total Cell Count” value [4]?
**A.** 352 and 390

**Q.** What about the “Population Apoptotic (%)” value [5] of the same compound?
**A.** 17% and 35%

**Q.** What about the “Population Fragmented Nuclei (%)” value [5] of the same compound?
**A.** 11% and 12%

**Q.** And the “Population Healthy Nuclei (%)” value [5]?
**A.** 82% and 76%

**Q.** And the “Population Hoechst High Intensity Objects (%)” value [5]?
**A.** 4%

**Q.** What about the “Population Membrane Permeable-Phenotype (%)” value [5] of the same compound?
**A.** 1% and 0%

**Q.** And the “Population Mitochondria Different-Phenotype (%)” value [5]?
**A.** 20% and 34%

**Q.** What about the “Population Mitotic Cells (%)” value [5] of the same compound?
**A.** 82% and 64%

**Q.** And the “Population Normal (%)” value [5]?
**A.** 95%

**Q.** And the “Population Pyknosed Nuclei (%)” value [5]?
**A.** 5% and 10%

**Q.** What about the “Population Tubulin-Different-Phenotype (%)” value [5] of the same compound?
**A.** 14% and 21%

**Q.** And the “Total Cell Count” value [5]?
**A.** 930 and 494

**Q.** What about the “Population Apoptotic (%)” value [6] of the same compound?
**A.** 38% and 46%

**Q.** What about the “Population Fragmented Nuclei (%)” value [6] of the same compound?
**A.** 10% and 13%

**Q.** And the “Population Healthy Nuclei (%)” value [6]?
**A.** 79% and 74%

**Q.** What about the “Population Hoechst High Intensity Objects (%)” value [6] of the same compound?
**A.** 6% and 10%

**Q.** And the “Population Membrane Permeable-Phenotype (%)” value [6]?
**A.** 0% and 1%

**Q.** And the “Population Mitochondria Different-Phenotype (%)” value [6]?
**A.** 40% and 35%

**Q.** What about the “Population Mitotic Cells (%)” value [6] of the same compound?
**A.** 61% and 53%

**Q.** And the “Population Normal (%)” value [6]?
**A.** 93% and 89%

**Q.** What about the “Population Pyknosed Nuclei (%)” value [6] of the same compound?
**A.** 10% and 11%

**Q.** And the “Population Tubulin-Different-Phenotype (%)” value [6]?
**A.** 33% and 25%

**Q.** What about the “Total Cell Count” value [6] of the same compound?
**A.** 445 and 508
